Assay results from ChEMBL document CHEMBL1136217, “Mapping the kinase domain of Janus Kinase 3” (Bioorg Med Chem Lett, 2003).
Values belong to the compound of their own block, whether it stands above or below them. Activity calls are given as the source filed them. No cut-off for these calls is given here.

Key:
[1] = biological target: T1, Tyrosine-protein kinase JAK3 (Homo sapiens, UniProt P52333); test: Inhibitory activity against Janus Kinase 3 protein tyrosine kinase.
T1 sequence (P52333 whole entry): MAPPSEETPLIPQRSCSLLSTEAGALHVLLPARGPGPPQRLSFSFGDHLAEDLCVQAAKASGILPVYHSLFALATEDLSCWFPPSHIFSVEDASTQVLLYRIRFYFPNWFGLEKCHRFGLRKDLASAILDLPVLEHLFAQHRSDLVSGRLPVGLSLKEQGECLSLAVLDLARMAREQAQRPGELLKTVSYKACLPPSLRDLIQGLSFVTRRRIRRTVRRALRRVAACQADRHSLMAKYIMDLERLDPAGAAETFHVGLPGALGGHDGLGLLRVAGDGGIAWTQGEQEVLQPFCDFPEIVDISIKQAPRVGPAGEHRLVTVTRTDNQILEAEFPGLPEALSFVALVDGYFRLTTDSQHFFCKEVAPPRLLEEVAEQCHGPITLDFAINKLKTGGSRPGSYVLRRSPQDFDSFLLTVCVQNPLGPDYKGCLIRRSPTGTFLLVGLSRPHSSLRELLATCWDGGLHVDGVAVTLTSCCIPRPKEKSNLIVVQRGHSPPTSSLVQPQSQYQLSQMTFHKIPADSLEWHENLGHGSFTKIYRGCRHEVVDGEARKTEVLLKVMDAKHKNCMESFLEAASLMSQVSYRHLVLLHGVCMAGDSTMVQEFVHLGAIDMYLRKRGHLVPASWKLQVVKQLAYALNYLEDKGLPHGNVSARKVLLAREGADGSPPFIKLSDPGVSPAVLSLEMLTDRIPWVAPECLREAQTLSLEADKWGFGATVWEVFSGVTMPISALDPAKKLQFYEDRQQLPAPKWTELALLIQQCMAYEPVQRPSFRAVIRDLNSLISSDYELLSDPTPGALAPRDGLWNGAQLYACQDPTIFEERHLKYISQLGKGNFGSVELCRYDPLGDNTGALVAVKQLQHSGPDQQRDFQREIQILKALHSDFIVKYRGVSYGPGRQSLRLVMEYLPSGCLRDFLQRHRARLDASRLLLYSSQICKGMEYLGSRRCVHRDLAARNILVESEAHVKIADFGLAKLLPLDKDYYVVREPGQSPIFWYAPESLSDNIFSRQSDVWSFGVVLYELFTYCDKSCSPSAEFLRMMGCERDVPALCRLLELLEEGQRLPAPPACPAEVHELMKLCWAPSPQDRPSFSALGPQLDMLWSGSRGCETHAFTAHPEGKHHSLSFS

CTLL [2] = test: Inhibitory activity against IL-2 induced proliferation of mouse CTLL cells; format: functional, cell-based
[3] = biological target: Tyrosine-protein kinase JAK3 (Mus musculus) (UniProt Q62137); details: at 3 µM
Tyrosine-protein kinase JAK3 (Mus musculus), sequence (Q62137 whole entry, looked up): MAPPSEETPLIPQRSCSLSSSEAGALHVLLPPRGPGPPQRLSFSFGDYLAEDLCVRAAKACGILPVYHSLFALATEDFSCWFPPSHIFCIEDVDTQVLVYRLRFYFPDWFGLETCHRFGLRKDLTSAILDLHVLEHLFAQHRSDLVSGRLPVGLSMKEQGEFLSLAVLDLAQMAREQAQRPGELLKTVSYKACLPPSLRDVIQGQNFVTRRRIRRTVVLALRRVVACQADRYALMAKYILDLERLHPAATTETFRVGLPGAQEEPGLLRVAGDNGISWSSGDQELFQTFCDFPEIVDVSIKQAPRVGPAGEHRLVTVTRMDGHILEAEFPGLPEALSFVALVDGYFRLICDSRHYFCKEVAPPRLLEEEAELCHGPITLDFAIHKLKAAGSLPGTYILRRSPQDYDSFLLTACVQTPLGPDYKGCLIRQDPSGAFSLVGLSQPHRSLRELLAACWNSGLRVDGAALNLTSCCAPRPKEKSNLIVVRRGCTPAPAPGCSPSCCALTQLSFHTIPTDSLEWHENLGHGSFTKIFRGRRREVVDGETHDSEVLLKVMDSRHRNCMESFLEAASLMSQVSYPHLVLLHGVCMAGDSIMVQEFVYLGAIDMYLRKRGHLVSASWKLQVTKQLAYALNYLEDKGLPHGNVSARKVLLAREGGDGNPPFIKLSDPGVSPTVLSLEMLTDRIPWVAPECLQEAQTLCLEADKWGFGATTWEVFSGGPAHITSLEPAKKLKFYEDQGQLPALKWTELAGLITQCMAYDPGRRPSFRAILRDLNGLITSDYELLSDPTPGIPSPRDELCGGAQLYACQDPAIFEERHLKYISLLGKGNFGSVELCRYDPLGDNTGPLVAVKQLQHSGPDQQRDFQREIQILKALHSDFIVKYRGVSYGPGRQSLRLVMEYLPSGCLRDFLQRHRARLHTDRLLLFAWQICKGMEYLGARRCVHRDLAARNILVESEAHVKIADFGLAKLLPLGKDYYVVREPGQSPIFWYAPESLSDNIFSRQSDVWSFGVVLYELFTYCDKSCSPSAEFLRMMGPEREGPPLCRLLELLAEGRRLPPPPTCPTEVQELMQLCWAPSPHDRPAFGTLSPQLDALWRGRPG

T-cell [4] = test: Inhibitory activity against IL-2 induced proliferation of human T-cells; format: functional, cell-based
CTLL [5] = test: Inhibitory activity against IL-2 induced proliferation in mouse CTLL cells; format: functional, cell-based
Summary of the method: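 Murine CTLL cells were seeded at 2 × 10^4 per well without IL-2 for 6 h. At time zero, recombinant human IL-2 (10 U/mL) and inhibitor in DMSO (0.5% final) were added. [3H]-thymidine (1 µCi/well) was added at 18 h, and cells were harvested at 24 h. Proliferation was read as incorporated radioactivity by scintillation counting.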

T-cell [6] = test: Inhibitory activity against IL-2 induced proliferation in human T-cells; format: functional, cell-based
[7] = T max following ip administration at 1 mg/kg; format: ADME, organism-based; design: dose 1 mg/kg, route intraperitoneal; details: in vivo
[8] = Terminal T1/2 following ip administration at 1 mg/kg; format: ADME, organism-based; design: dose 1 mg/kg, route intraperitoneal; details: in vivo
[9] = Cp max following ip administration at 1 mg/kg; format: ADME, organism-based; design: dose 1 mg/kg, route intraperitoneal; details: plasma, read-out: Cp max
[10] = Area under curve (AUC) following ip administration at 1 mg/kg; format: ADME, organism-based; design: dose 1 mg/kg, route intraperitoneal; details: in vivo

Compound: O=C1Nc2ccc(C(=O)c3cccs3)cc2/C1=C/c1ccc(F)cc1
IC50 [1]: 4900 nM

Compound: O=C1Nc2ccc(C(=O)c3cccs3)cc2/C1=C/c1ccccc1
IC50 [1]: 2300 nM

Compound: O=C1Nc2ncc(-c3cccnc3)cc2/C1=C/c1ccc[nH]1
IC50 (CTLL [5]): 2300 nM | IC50 (T-cell [6]): 2000 nM

Compound: O=C1Nc2ccc(NC(=O)c3ccccc3)cc2/C1=C/c1ccc[nH]1
IC50 [1]: 870 nM

Compound: CS(=O)(=O)c1ccc(/C=C2\C(=O)Nc3ccc(C(=O)c4cccs4)cc32)cc1
IC50 [1]: 7100 nM

Compound: O=C1Nc2ccc([N+](=O)[O-])cc2/C1=C/c1ccc[nH]1
IC50 [1]: 710 nM

Compound: O=C1Nc2ccc(-c3cccnc3)cc2/C1=C/c1ccc[nH]1
Tmax [7]: 0.5 h | half-life [8]: 3 h | Cmax [9]: 600 ng/mL | AUC [10]: 7690 ng·h/mL

Compound: CC(=O)Nc1ccc(/C=C2\C(=O)Nc3ccc(C(=O)c4cccs4)cc32)cc1
IC50 [1]: 700 nM

Compound: O=C1Nc2cnc(-c3cccnc3)cc2/C1=C/c1ccc[nH]1
Tmax [7]: 0.5 h | IC50 (CTLL [2]): 450 nM | half-life [8]: 3.3 h | IC50 (T-cell [4]): 30 nM | Cmax [9]: 700 ng/mL | AUC [10]: 4580 ng·h/mL

Compound: O=C1Nc2ccc(C(=O)c3cccs3)cc2/C1=C/C(=O)c1ccc[nH]1
IC50 [1]: 260 nM

Continued by falling IC50 [1], values first:

inhibition [3]: Active | IC50 [1]: 235 nM
Compound: O=C1Nc2ccc(-c3cccnc3)nc2/C1=C/c1ccc[nH]1
IC50 (CTLL [2]): 920 nM | IC50 (T-cell [4]): 700 nM

IC50 [1]: 213 nM
Compound: O=C1Nc2ccc(C(=O)O)cc2/C1=C/c1ccc[nH]1

IC50 [1]: 210 nM
Compound: CN(C)C(=O)c1ccc2c(c1)/C(=C/c1ccc[nH]1)C(=O)N2

IC50 [1]: 200 nM
Compound: CN(C)c1ccc(/C=C2\C(=O)Nc3ccc(C(=O)c4cccs4)cc32)cc1

IC50 [1]: 190 nM
Compound: O=C1Nc2ccc(C(O)c3cccs3)cc2/C1=C/c1ccc[nH]1 (centres undefined)

IC50 [1]: 168 nM
Compound: O=C1Nc2ccc(C(=O)c3cccnc3)cc2/C1=C/c1ccc[nH]1

IC50 [1]: 26 nM
Compound: O=C1Nc2ccc(C(=O)c3cccs3)cc2/C1=C/c1ccc[nH]1
